The term Ki denotes the dissociation constant of the complex between target and ligand, obtained from inhibition or displacement. Read a high Ki as weaker binding.

The target in assay [1] is T1, 5-hydroxytryptamine receptor 5A (Homo sapiens, UniProt P47898). The assay can be described thus: Binding affinity towards 5-hydroxytryptamine 5A receptor using lysergic acid diethylamide (LSD) as radioligand. The essentials: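 Radioligand competition binding at cloned 5-HT5A receptors (clone supplied by R. Hen). Nonspecific binding defined with 1 μM LSD.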
T1 sequence (P47898 whole entry): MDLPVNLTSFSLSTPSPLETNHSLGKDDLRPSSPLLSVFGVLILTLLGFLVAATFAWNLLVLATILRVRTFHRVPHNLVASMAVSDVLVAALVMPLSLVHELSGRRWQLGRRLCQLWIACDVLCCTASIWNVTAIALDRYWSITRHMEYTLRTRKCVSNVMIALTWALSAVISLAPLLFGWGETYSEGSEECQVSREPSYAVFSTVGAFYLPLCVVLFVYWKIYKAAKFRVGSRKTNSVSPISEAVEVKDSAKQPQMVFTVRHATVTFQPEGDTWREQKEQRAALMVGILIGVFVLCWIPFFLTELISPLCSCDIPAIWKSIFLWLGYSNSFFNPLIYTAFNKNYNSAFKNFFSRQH
In assay [2] the target is T1, 5-hydroxytryptamine receptor 5A. The assay can be described thus: Binding affinity towards human 5-hydroxytryptamine 5A receptor using LSD as radioligand.
The target of assay [3] is 5-hydroxytryptamine receptor 2A (Rattus norvegicus, UniProt P14842). The assay can be described thus: Binding affinity towards rat 5-hydroxytryptamine 2A receptor expressed in NIH3T3 cells using [3H]ketanserin as radioligand. The assay is classed as cell-based. The essentials: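 Membranes from confluent NIH-3T3 cells stably expressing rat 5-HT2A, washed by centrifugation in 50 mM Tris-HCl. ~10 μg protein incubated with 0.5 nM [3H]ketanserin and 11 test concentrations (10⁻¹⁰ to 10⁻⁵ M) in triplicate. Incubation was 30 min at 37 °C in Tris/EDTA/MgCl2/ascorbate pH 7.4. Nonspecific binding defined with 10 μM ketanserin. Bound ligand was filtered and counted. Ki from Cheng–Prusoff, ≥3 determinations.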
Sequence of 5-hydroxytryptamine receptor 2A (P14842 whole entry): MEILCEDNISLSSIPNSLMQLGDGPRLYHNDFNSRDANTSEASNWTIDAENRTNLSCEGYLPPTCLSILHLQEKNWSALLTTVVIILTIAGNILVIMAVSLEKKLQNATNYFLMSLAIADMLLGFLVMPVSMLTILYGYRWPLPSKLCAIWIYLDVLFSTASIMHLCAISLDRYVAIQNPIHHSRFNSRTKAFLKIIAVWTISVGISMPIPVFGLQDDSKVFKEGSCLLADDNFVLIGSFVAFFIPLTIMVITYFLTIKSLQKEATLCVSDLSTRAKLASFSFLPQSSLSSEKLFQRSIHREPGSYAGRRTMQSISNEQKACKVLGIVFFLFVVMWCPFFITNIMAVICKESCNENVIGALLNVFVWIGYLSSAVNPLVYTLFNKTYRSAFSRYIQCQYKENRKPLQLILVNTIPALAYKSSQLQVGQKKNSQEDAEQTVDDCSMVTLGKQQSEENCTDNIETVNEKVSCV

For assay [4], the target named is 5-hydroxytryptamine receptor 5A (Mus musculus, UniProt P30966). Put plainly: Binding affinity towards mouse 5-hydroxytryptamine 5A receptor using LSD as radioligand.
Sequence of 5-hydroxytryptamine receptor 5A (Mus musculus, UniProt P30966) (P30966 whole entry): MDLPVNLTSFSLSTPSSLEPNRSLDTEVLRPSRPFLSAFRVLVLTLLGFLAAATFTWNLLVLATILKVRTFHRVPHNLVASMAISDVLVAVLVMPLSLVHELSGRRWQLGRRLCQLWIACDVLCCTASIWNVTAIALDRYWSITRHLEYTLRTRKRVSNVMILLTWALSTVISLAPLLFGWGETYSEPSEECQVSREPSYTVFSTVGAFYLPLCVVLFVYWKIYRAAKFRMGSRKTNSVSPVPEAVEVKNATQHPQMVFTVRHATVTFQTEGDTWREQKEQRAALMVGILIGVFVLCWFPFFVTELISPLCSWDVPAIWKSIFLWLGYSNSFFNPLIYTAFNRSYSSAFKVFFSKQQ
The target in assay [5] is T2, 5-hydroxytryptamine receptor 2C (Rattus norvegicus, UniProt P08909).
T2 sequence (P08909 whole entry): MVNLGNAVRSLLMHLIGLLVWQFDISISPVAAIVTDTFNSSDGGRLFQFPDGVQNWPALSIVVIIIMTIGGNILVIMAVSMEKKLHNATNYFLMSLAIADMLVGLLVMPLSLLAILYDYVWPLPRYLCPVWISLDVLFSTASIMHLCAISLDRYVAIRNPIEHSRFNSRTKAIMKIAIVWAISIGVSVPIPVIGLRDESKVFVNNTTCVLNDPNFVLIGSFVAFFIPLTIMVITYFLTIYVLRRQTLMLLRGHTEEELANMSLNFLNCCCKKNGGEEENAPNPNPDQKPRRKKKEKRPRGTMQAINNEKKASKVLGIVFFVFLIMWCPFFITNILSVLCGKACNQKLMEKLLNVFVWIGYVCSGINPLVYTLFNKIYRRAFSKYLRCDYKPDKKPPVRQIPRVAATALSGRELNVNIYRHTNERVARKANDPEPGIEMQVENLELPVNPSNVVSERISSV
The assay can be described thus: Binding affinity towards rat 5-hydroxytryptamine 2C receptor expressed in A-9 cells using [3H]mesulergine as radioligand. The assay is classed as cell-based. The essentials:
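Rat 5-HT2C stably expressed in A-9 cells, grown to confluence; washed membranes (~10 μg protein) used. Competition against 2.0 nM [3H]mesulergine with 11 concentrations from 10⁻¹⁰ to 10⁻⁵ M, triplicate. Incubation 30 min, 37 °C, pH 7.4 Tris buffer with EDTA, MgCl2 and ascorbate. 1 μM mesulergine defined nonspecific binding. Filtration, scintillation counting. Ki via Cheng–Prusoff; at least three replicates.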

With `CC1NCCc2c1[nH]c1ccccc21` (stereo unspecified) [TETRAHYDROHARMAN], the Ki in assay [1] is over 10 µM.
Still for that read-out and setting: then `Fc1ccc(OCCCN2CCc3ccccc3C2)cc1`, with 0.4 µM.
`Fc1ccc(OCCCN2CCCCC2)cc1` came in with a Ki in assay [1] of over 10 µM.
In the case of `Cn1c2c(c3ccccc31)CN(CCCOc1ccc(Cl)c(Cl)c1)CC2`, the figures for the Ki in assay [2] and in assay [3] were 200 nM and 195 nM, respectively.
In the case of `COc1ccc(CCCCN2CCc3c(c4ccccc4n3C)C2)cc1`, the Ki amounted to 90 nM in assay [4], 990 nM in assay [5] and 415 nM in assay [3].
Take `O=C(CCCN1CCc2[nH]c3ccccc3c2C1)c1ccc(F)cc1`: the Ki in assay [4] was 512 nM.
Regarding `Cn1c2c(c3ccccc31)CN(CCCC(O)c1ccc(F)cc1)CC2` (stereo unspecified), the Ki in assay [2] came to 285 nM; in assay [4] it was 225 nM; in assay [5] it was 390 nM; in assay [3], 160 nM.
`c1ccc(OCCCN2CCc3c([nH]c4ccccc34)C2)cc1`: the Ki in assay [4] worked out at 335 nM; in assay [5] it was 310 nM; in assay [3], 50 nM.
For `Cn1c2c(c3ccccc31)CN(CCCO)CC2`, the Ki in assay [2] is 1120 nM; in assay [4], 1100 nM.
Consider `c1ccc(OCCCN2CCc3[nH]c4ccccc4c3C2)cc1`, for which the figures for the Ki in assay [4], in assay [5] and in assay [3] were 600 nM, 160 nM and 20 nM, respectively.
In the case of `Cn1c2c(c3ccccc31)CN(CCCOc1ccc(F)cc1)CC2`, the Ki in assay [4] was 13 nM; in assay [5] it was 75 nM; in assay [3] it was 30 nM.
The molecule `COc1ccc2[nH]c3c(c2c1)CCN=C3C` showed a Ki in assay [1] of over 10 µM.
As to `Cn1c2c(c3ccccc31)CN(CCCOc1ccc(N)cc1)CC2`, the Ki in assay [2] was 190 nM; in assay [5], 300 nM; in assay [3] it was 285 nM.
Turning to `CC1=NCCc2c1n(C)c1ccccc21`, the Ki in assay [1] was over 10 µM.
In turn, `Cn1c2c(c3ccccc31)CN(CCCc1ccccc1)CC2` showed a Ki in assay [4] of 250 nM. In other words, the sub-micromolar range.
Take `CN(C)CCCOc1ccc(F)cc1`: the Ki in assay [1] is over 10 µM.
Consider `Cn1c2c(c3ccccc31)CN(C/C=C/CCc1ccccc1)CC2`, for which the Ki in assay [2] was determined as 185 nM; in assay [4], 350 nM; in assay [5], 245 nM; in assay [3], 60 nM.
For `c1ccc(Cn2c3c(c4ccccc42)CN(CCCOc2ccccc2)CC3)cc1`, the Ki in assay [4] was 875 nM; in assay [5] it was 90 nM; in assay [3] it was 65 nM.
On to `Cn1c2c(c3cc(Cl)ccc31)CN(CCCOc1ccc(F)cc1)CC2`, for which the Ki in assay [2] worked out at 270 nM; in assay [4], 180 nM; in assay [5], 300 nM; in assay [3], 130 nM.
Regarding `COc1ccc2c3c([nH]c2c1)C(C)NCC3` (stereo unspecified), the Ki in assay [1] is over 10 µM.
Turning to `COc1cccc2c3c(n(C)c12)CCN(CCCOc1ccc(F)cc1)C3`, the Ki in assay [2] worked out at 1390 nM; in assay [4] it was 1220 nM; in assay [5], 225 nM; in assay [3], 120 nM.
In assay [1], `COc1ccc2c(c1)[nH]c1c(C)nccc12` [HARMINE] had a Ki of over 10 µM.
`COc1ccc2[nH]c3c(C)nccc3c2c1` displayed a Ki in assay [1] of over 10 µM.
Still for that read-out and setting: the same measure for `COc1ccc2c3c([nH]c2c1)C=NCC3` [CGS-19281A]: over 10 µM.
For `Cn1c2c(c3ccccc31)CN(CCCOc1ccc(Cl)cc1)CC2`, the Ki in assay [2] stood at 200 nM; in assay [3] it was 115 nM.
With `COc1ccc2c(c1)c1c(n2C)CCN(CCCOc2ccc(F)cc2)C1`, the Ki came to 165 nM in assay [2], 98 nM in assay [4], 150 nM in assay [5] and 38 nM in assay [3].
In assay [1], `Cn1c2c(c3ccccc31)CC(CCCOc1ccc(N)cc1)CC2` (stereo unspecified) came in with a Ki of over 10 µM.
Take `Cn1c2c(c3ccccc31)CN(CCC/C(=N/O)c1ccc(F)cc1)CC2`: the figures for the Ki in assay [2], in assay [5] and in assay [3] were 340 nM, 190 nM and 38 nM, respectively.
Take `CCn1c2c(c3ccccc31)CN(CCCOc1ccccc1)CC2`: the Ki was found to be 100 nM in assay [2], 75 nM in assay [4], 215 nM in assay [5] and 50 nM in assay [3].
For `COc1ccc(OCCCN2CCc3c(c4ccccc4n3C)C2)cc1`, the inhibition constant Ki turned out to be 350 nM in assay [2] and 100 nM in assay [3].
Regarding `Cn1c2c(c3ccccc31)CCN(CCCOc1ccccc1)C2`, the Ki in assay [2] was determined as 620 nM; in assay [4] it was 360 nM; in assay [5], 400 nM; in assay [3], 150 nM.
`Fc1ccc(OCCCN2CCc3[nH]c4ccccc4c3C2)cc1` came in with a Ki in assay [4] of 75 nM.
`Cn1ccc2c1CCN(CCCOc1ccc(F)cc1)C2`: the affinity in assay [1], expressed as Ki, was 1.92 µM.
`Cn1c2c(c3ccccc31)CN(CCCC(=O)c1ccc(F)cc1)CC2`: the Ki was found to be 115 nM in assay [4], 60 nM in assay [5] and 60 nM in assay [3].
As for `Cn1c2c(c3ccccc31)CN(C/C=C\CCc1ccccc1)CC2`, the Ki in assay [2] was 208 nM; in assay [4], 330 nM; in assay [5], 285 nM; in assay [3], 120 nM.
On to `Cn1c2c(c3ccccc31)CN(CCCOc1ccc3ccccc3c1)CC2`, for which the Ki in assay [4] turned out to be 655 nM; in assay [5] it was 300 nM; in assay [3] it was 480 nM.
In assay [1], `c1ccc2c3c([nH]c2c1)CNCC3` [TRYPTOLINE] showed a Ki of 3.2 µM.
In the case of `Cn1c2c(c3ccccc31)CN(CCOc1ccc(F)cc1)CC2`, the values for the Ki in assay [2], in assay [5] and in assay [3] were 930 nM, 235 nM and 175 nM, respectively.
Take `Cn1c2c(c3ccccc31)CN(CCCOCc1ccccc1)CC2`: the figures for the Ki in assay [4], in assay [5] and in assay [3] were 295 nM, 650 nM and 225 nM, respectively.
Regarding `Cn1c2c(c3ccccc31)CN(CCCCc1ccccc1)CC2`, the Ki in assay [4] amounted to 130 nM.
Regarding `Cn1c2c(c3ccccc31)CN(CCCCCc1ccccc1)CC2`, the Ki in assay [2] was 174 nM; in assay [4], 120 nM; in assay [5] it was 1000 nM; in assay [3], 130 nM.
Take `Cn1c2c(c3ccccc31)CN(CCCCCCc1ccccc1)CC2`: the Ki in assay [4] worked out at 435 nM; in assay [5], 530 nM; in assay [3], 185 nM.
In the case of `Cn1c2c(c3ccccc31)CN(CCCC(=O)c1ccccc1)CC2`, the values for the Ki in assay [2], in assay [4] and in assay [3] were 168 nM, 135 nM and 22 nM, respectively.
`COc1ccc2c3c([nH]c2c1)CNCC3` registered a Ki in assay [1] of over 10 µM.
`Cn1c2c(c3ccccc31)CN(CC#CCCc1ccccc1)CC2`: the Ki in assay [2] was determined as 1780 nM; in assay [4], 1710 nM.
`Cn1c2c(c3ccccc31)CN(CCCOc1cccc3ccccc13)CC2`: the Ki turned out to be 650 nM in assay [4], 400 nM in assay [5] and 625 nM in assay [3].
Take `O=C(CCCN1CCc2c([nH]c3ccccc23)C1)c1ccccc1`: the figures for the Ki in assay [4], in assay [5] and in assay [3] were 550 nM, 115 nM and 16 nM, respectively.
In the case of `Cn1c2c(c3ccccc31)CN(CCCCc1ccc(F)cc1)CC2`, the Ki in assay [4] is 95 nM; in assay [3] it was 65 nM.
`CC1=NCCc2c1[nH]c1cc(O)ccc21` [HARMALOL] gave a Ki in assay [1] of over 10 µM.
With `Cn1c2c(c3ccccc31)CNCC2`, the Ki in assay [3] turned out to be 3100 nM. This lies in the single-digit micromolar range.
Consider `CN(CCCOc1ccc(F)cc1)Cc1cn(C)c2ccccc12`, for which the affinity in assay [1] corresponds to a Ki of 1.08 µM.
Still for that read-out and setting: the same measure for `COc1ccc2c3c([nH]c2c1)C(C)=NCC3` [HARMALINE]: over 10 µM.
As to `Cn1c2c(c3ccccc31)CN(CCCOc1ccccc1)CC2`, the Ki in assay [2] is 100 nM; in assay [4], 25 nM; in assay [5], 285 nM; in assay [3], 70 nM.
With `Cn1c2c(c3ccccc31)CN(CCCOc1ccc([N+](=O)[O-])cc1)CC2`, the Ki in assay [2] was 250 nM; in assay [5], 300 nM; in assay [3], 280 nM.
As to `Cn1c2c(c3cccc(Cl)c31)CN(CCCOc1ccc(F)cc1)CC2`, the Ki in assay [2] was 225 nM; in assay [4] it was 590 nM; in assay [5] it was 225 nM; in assay [3] it was 210 nM.
